Results gathered from unrelated publications.
pIC50, pKd: −log10 of the molar value.
CDK2: Cyclin-dependent kinase 2 (CDK2, Homo sapiens, UniProt P24941)
CDK2 with cyclin E: Cyclin-dependent kinase 2, with cyclin E (CDK2, Homo sapiens, UniProt P24941)
CDK2 with cyclin E1: Cyclin-dependent kinase 2, with cyclin E1 (CDK2, Homo sapiens, UniProt P24941)
CDK2 with cyclin A: Cyclin-dependent kinase 2, with cyclin A (CDK2, Homo sapiens, UniProt P24941)

COc1cccc(OC)c1CNC(=O)c1ccc2c(c1)C(=NNc1ccc(S(N)(=O)=O)cc1)C(=O)N2
pKd (CDK2; binding): 7.65

CN(C)CCNC1=Nc2ccccc2-c2[nH]c3ccccc3c2C1
pIC50 (CDK2 with cyclin E; enzyme activity; inhibitor; radiometric): 4.14

OCc1c(-c2ccc(F)cc2)nc2sc3c(n12)CCCC3
pIC50 (CDK2; enzyme activity; inhibitor; mobility shift): 4.72

COc1c(C(=O)/C=C(\O)c2ccccc2)ccc2occc12
pIC50 (CDK2 with cyclin E1; enzyme activity; inhibitor; ADP detection): < 4.00

Cc1cc(Nc2cc3ncccc3c(N[C@@H]3C[C@H]4CC[C@@H](C3)N4CCC#N)n2)n[nH]1
pKd (CDK2; binding; competition with immobilised ligand): 6.12

C=CC(=O)Nc1ccc(O[C@@H]2CCC[C@@H](Nc3ncc(Cl)c(-c4c[nH]c5ccccc45)n3)C2)cc1
pIC50 (CDK2 with cyclin A; enzyme activity; inhibitor; FRET): < 5.00

CN(C)CCNc1nc2ccccc2c2[nH]c3ccccc3c12
pIC50 (CDK2 with cyclin E; enzyme activity; inhibitor; radiometric): 4.15

CN(C)CCNS(=O)(=O)c1ccc(N/C=C2\C(=O)Nc3ccccc32)cc1
pKd (CDK2; binding): 5.97

CN1CCC(c2c(O)cc(O)c3c(=O)cc(-c4ccccc4)oc23)C(O)C1 (centres unmarked)
pIC50 (CDK2 with cyclin A; enzyme activity; inhibitor): 6.71

O=S(=O)(/C=C/c1ccc(C(F)(F)F)cc1)c1ccc(-c2csc(-c3ccccc3)n2)cc1
pIC50 (CDK2; enzyme activity; inhibitor; mobility shift): 4.59

O=c1cc(-c2ccccc2)oc2ccc3ccccc3c12
pIC50 (CDK2 with cyclin E1; enzyme activity; inhibitor; ADP detection): < 5.00

c1ccc(CNc2ncnc3nc[nH]c23)cc1
pIC50 (Cyclin-dependent kinase 2, with cyclin A (CDK2, Homo sapiens, UniProt P24941, F80G); enzyme activity; inhibitor; radiometric): ~6.00

O=C(Nc1cc(C2CCCCC2)[nH]n1)c1ccc(Br)cc1
pKd (CDK2; thermal stability; DSF): < 4.00

C=CC(=O)Nc1ccc(N2CCC[C@@H](Nc3ncc(Cl)c(-c4c[nH]c5ccccc45)n3)C2)c(F)c1
pIC50 (CDK2 with cyclin A; enzyme activity; inhibitor; FRET): 5.40
